From PubChem
Compounds with a hit are over-represented: about 4.5% of the library has one in this group of screens.
TAAR1 ag: human TAAR1 agonists, primary screen, Fluo-8 calcium fluorescence, CHO RD-HGA16 cells. Trace amine-associated receptor 1 (Homo sapiens), Q96RJ0. vehicle wells 0%, saturating PEA agonist 100%. activation, % at 3 µM. 360,000 tested, 0.99% active. AID 624467, 2012;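 active means activation above the mean activation of all test compounds in the run plus 3 SD, cut at about 38% in these data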
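Repeats: no replicates (n 1) | Material: CHO-derived RD-HGA16 cells with stable Gα16 and human TAAR1 | Technique: Kinetic Fluo-8 calcium fluorescence | Schedule: 17-24 h seeding, 75 min 37 °C dye, 30 min RT | Evaluation: % activation from peak over basal fluorescence ratio, DMSO-to-PEA scaled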
CHO parental Ca: ATP-evoked calcium signal inhibitors, parental CHO, primary screen, counter-screen for OX1R antagonist project, cell-based, fluorescence, Fluo-8 calcium dye; inhibition, % at 5.6 µM; parental CHO-K1, ATP-induced calcium, Fluo-8 fluorescence; 330,000 tested, 0.63% active;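 active means inhibition above that plate's mean sample inhibition plus 3 SD, cut at about 26% in these data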;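 further: 0% = ATP-challenged DMSO wells and 100% = DMSO wells without ATP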
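Test system: untransfected parental CHO cell line. Compound: one dose, 5.6 µM nominal. Detection: intracellular calcium via Fluo-8 no-wash fluorescent dye. Measure: % inhibition. Benchmarks: ATP-challenged DMSO wells low, unchallenged DMSO wells high.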
GPR7 antag: GPR7 receptor antagonists, primary screen, cell-based, fluorescence, single concentration; 290,000 tested, 1.1% active; Neuropeptides B/W receptor type 1 (Homo sapiens), P48145; GPR7-expressing cells, fluorescence antagonist assay; inhibition, % at 4.4 µM; in the data active means inhibition above about 16%, passing the limit was not always enough;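 further: cells stimulated with the agonist NPW; 0% = agonist with vehicle and 100% = vehicle without agonist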
TAAR1 antag: human TAAR1 antagonists, primary screen, Fluo-8 calcium fluorescence, CHO RD-HGA16 cells | Trace amine-associated receptor 1 (Homo sapiens), Q96RJ0 | 360,000 tested, 1.5% active | inhibition, % at 3 µM | AID 624466, 2012 | antagonist;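 active means inhibition above a per-plate cutoff, the mean inhibition of test compounds on that plate plus 3 SD, cut at about 49% in these data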;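 further: 0% = DMSO plus EC80 beta-PEA response and 100% = DMSO alone without agonist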
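System: RD-HGA16 CHO cells with stable hTAAR1 and Gα16 | Probe or stimulus: EC80 β-phenethylamine stimulus | Dosing: 3 µM, single point | Times: Dye loading 75 min at 37 °C, then 30 min room temperature | Measured by: Fluo-8 calcium-sensitive fluorescence | Read-out basis: % inhibition of agonist calcium response | Replicates: n of 1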
OX1R antag-1: antagonists of human orexin 1 receptor (OX1R) | OX1R-expressing cells, FRET antagonist read-out | inhibition, % at 6.6 µM | 330,000 tested, 1.8% active | AID 485270, 2010; in the data active means inhibition mostly above about 38%, no sharp cut-off; inactive means mostly below about 40%;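 further: 0% = agonist challenge alone and 100% = reference antagonist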
Target sequence (O43613 whole entry, looked up): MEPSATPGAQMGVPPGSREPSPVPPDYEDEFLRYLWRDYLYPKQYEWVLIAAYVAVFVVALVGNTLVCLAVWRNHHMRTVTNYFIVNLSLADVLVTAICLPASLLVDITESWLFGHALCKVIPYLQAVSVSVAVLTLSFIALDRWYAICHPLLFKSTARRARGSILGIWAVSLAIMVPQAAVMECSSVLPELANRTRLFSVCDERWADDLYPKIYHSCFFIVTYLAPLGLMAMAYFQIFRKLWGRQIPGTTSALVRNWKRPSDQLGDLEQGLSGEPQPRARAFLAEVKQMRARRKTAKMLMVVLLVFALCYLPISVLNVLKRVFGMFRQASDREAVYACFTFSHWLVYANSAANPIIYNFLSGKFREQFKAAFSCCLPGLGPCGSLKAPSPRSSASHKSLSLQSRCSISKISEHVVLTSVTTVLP
OX1R antag-2: OX1R (HCRTR1) antagonists, primary screen, fluorescence, CHO/OX1R cells, Fluo-8 calcium, orexin A | Orexin/Hypocretin receptor type 1 (Homo sapiens), O43613 | Fluo-8 calcium fluorescence | inhibition, % at 5 µM | 330,000 tested, 0.43% active | AID 434989, 2010;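 active means inhibition above its plate's threshold, mean inhibition of all tested compounds on the plate plus 3 SD, cut at about 37% in these data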;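 further: 0% = orexin A challenge wells and 100% = SB-334867-A antagonist wells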
* marks the source's active call; other numbers are inactive results; . = not tested or not shown.

SMILES	TAAR1 ag	CHO parental Ca	GPR7 antag	TAAR1 antag	OX1R antag-1	OX1R antag-2
Cc1cccc(CCNC(=O)CCS(=O)(=O)c2cc3c(cc2C)NC(=O)CO3)c1	34	-11	-3	-26	15	-19
COc1ccc(NC(=O)Cc2csc(NC(=O)Nc3ccccc3OC)n2)cc1	30	.	.	49*	.	.
Cc1cc(C)n2nc(-c3sccc3-n3cccc3)cc2n1	1	-34	-15	-3	40	-24
Cc1cc(Br)cn2c(Cc3ccccc3)c(-c3ccc(C#N)cc3)nc12	-1	.	.	-14	.	.
COC(=O)C1=C(C)N(C)C(=NCc2cc(OC)c(OC)c(OC)c2)NC1c1cccc(C(F)(F)F)c1 (configuration not stated)	4	.	.	-25	.	.
Cc1csc(=O)n1CC(=O)OCC(=O)NNC(=O)c1ccccc1	1	7	-4	-17	8	0
CCOC(=O)c1snc2c(=O)[nH]cnc12	19	4	-8	-5	42*	-1
O=C(Nc1ccc(Cl)c(S(=O)(=O)N2CCCC2)c1)c1cc(=O)[nH]c2ccccc12	14	-16	.	8	5	-18
COC(=O)c1sccc1-c1ccc(C(=O)Nc2cccc(Cl)c2)o1	7	14	0	-5	74*	13
Nc1[nH]c(C(=O)c2ccc(Br)cc2)c(-c2ccncc2)c1C(=O)c1ccccc1	9	.	.	21	.	.
COc1ccc(CNC(=O)COC(=O)c2cc(C)oc2C)cc1	1	.	.	-24	.	.
CCOC(=O)c1sc(NC(=O)c2sccc2C)cc1C	-4	-5	-8	-12	42*	-19
COc1ccccc1NC(=O)Nc1ccc(Cl)c(S(=O)(=O)Nc2ccccc2OC)c1	2	-15	-2	17	16	-18
CCOC(=O)C1(C)CCCN(C(=O)c2cc(OC)c(OC)c(OC)c2)C1 (configuration not stated)	3	.	.	-14	.	.
Nc1c(-c2ccc(F)c(F)c2)nc2ncccn12	1	.	.	6	.	.
O=C(N/N=C/c1cn(-c2cccs2)nc1-c1ccccc1)c1ccc(O)cc1	0	-24	-9	26	65*	8
CNc1cc(CSC)nc(SCc2ccc(Cl)c(Cl)c2)n1	2	-17	-4	13	49*	55*
Oc1c(C(c2cccs2)N2CCN(c3ccccc3)CC2)ccc2cccnc12 (configuration not stated)	.	-3	-10	.	28	-16
O=C(C(=O)N1CCN(S(=O)(=O)c2cccc3ccccc23)CC1)c1cccc(C(F)(F)F)c1	3	.	.	8	.	.
Cc1ccc(C2=Nc3ccccc3SC(c3cccc([N+](=O)[O-])c3)C2)cc1 (configuration not stated)	3	-10	12	-4	8	-29
COc1cccc(-c2ccc3c(c2)N(Cc2cccc(F)c2)C(=O)C(C)S3)c1 (configuration not stated)	2	.	.	-4	.	.
OCCCc1nc2ccccc2n1CCOc1ccccc1	3	-6	-1	-9	24	-9
NCCCC[C@@H]1NC(=O)c2cc([N+](=O)[O-])cc(I)c2SC[C@@H](C(N)=O)NC(=O)[C@H](Cc2ccc(O)cc2)NC1=O	.	8	9	.	73*	-16
C#CCN1CC(COc2ccccc2)Oc2cccc(Oc3ccc(C(C)C)cc3)c2S1(=O)=O (configuration not stated)	1	.	.	5	.	.
COc1ccccc1NS(=O)(=O)c1cc(NC(=O)c2ccc(Cl)nc2)ccc1Cl	18	-4	8	56*	19	7
SMILES	TAAR1 ag	CHO parental Ca	GPR7 antag	TAAR1 antag	OX1R antag-1	OX1R antag-2
C/C(=N\Nc1ccc(S(N)(=O)=O)cc1[N+](=O)[O-])c1ccccc1O	5	-13	-7	-15	22	-1
C=CC[C@@H](CC(=O)N[C@H](CO)Cc1ccccc1)C(=O)N[C@H](COC(=O)[C@@H](CC=C)CC(=O)OC(C)(C)C)Cc1c[nH]c2ccccc12	22	61*	.	65*	-1	84*
O=C(c1cc(-c2ccccc2)nc2ccccc12)N1CCN(c2ccccc2O)CC1	7	-2	5	55*	8	-13
Cc1nc(SCc2nc3c(O)cccc3[nH]2)c2oc3ccccc3c2n1	9	-12	.	25	25	-11
O=c1[nH]cnc2ncc(-c3ccc(O)cc3)nc12	4	-9	.	-17	60*	1
CN(C)CCN1C(=O)C(O)=C(C(=O)c2cc3ccccc3o2)C1c1ccccn1 (configuration not stated)	.	8	15	.	49*	-7
COCCNC(=O)C1CCCN(S(=O)(=O)c2cccc3nsnc23)C1 (configuration not stated)	0	-11	5	-14	48*	-3
c1ccc(OCCNc2ccn3nc(-c4ccc(OCCN5CCOCC5)cc4)cc3n2)cc1	20	.	.	61*	.	.
COc1ccccc1CCNC(=O)c1cc(-c2ccccn2)nc2ccccc12	8	.	.	52*	.	.
C[C@@H]1CN([C@H](C)CO)C(=O)CCCn2cc(nn2)CO[C@H]1CN(C)S(=O)(=O)c1cccc(C#N)c1	3	.	.	-4	.	.
COC(=O)C1=C(C)N(C)C(=NCc2ccc(OC)cc2)NC1c1ccc(F)cc1 (configuration not stated)	0	.	.	2	.	.
CC(=O)C1CCC2C3CCC4CC(=O)CCC4(C)C3C(O)CC12C (configuration not stated)	4	.	.	-2	.	.
Nc1nc(N)nc(-c2ccccc2)n1	3	-7	-3	-3	6	0
Cc1cc(C(F)F)n2nc(C(=O)Nc3sc4c(c3C(N)=O)CCC4)nc2n1	2	-4	-13	-4	57*	-2
Cc1ccn2cc(-c3cccc([N+](=O)[O-])c3)nc2c1	-1	-18	-7	16	66*	-25
Cc1ccnc(Sc2ncccc2[N+](=O)[O-])n1	1	9	0	-17	60*	-8
CCOc1ccc(NS(=O)(=O)c2ccc(C(=O)N(C)CC(=O)Nc3ccc(OC)cc3)cc2)cc1	2	5	.	-11	20	-13
O=C(Cc1n[nH]c(=O)c2ccccc12)OCC(=O)c1ccc(F)cc1	2	-10	.	-21	20	-25
Clc1ccc2[nH]cc(-c3nnnn3-c3ccc4ccccc4c3)c2c1	8	57*	24	49*	54	30
O=C(O)c1ccc(C(=O)c2ccc3c(c2)C(=O)N(Cc2ccco2)C3=O)cc1	-1	4	0	7	50*	-14
Cc1ccc([C@H]2C[C@@H](n3cc(C4CC4)nn3)[C@H](O)CN2C(=O)C2CCCCC2)cc1	0	.	.	2	.	.
COc1cccc(CNC(=O)CN(c2cc(C)cc(C)c2)S(=O)(=O)c2c(C)noc2C)c1	2	-25	-19	-1	46*	-18
